How the values were obtained:
[1] = target: T1, Human immunodeficiency virus type 1 integrase (Human immunodeficiency virus 1, UniProt Q7ZJM1); assay: Inhibitory concentration as 50% inhibition of HIV-1 integrase enzyme at strand transfer stage of DNA integration.
[2] = test system: CCRF-CEM; assay: Tested for HIV-1 replication in CEM cells.; format: functional, cell-based; details: Homo sapiens
Outline: (§1)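 CEM T4 lymphocytes, exponentially growing, 5000 cells/well, infected with thawed HIV-1 stock at m.o.i. ~0.1. Compounds dissolved in DMSO, diluted 1:100 in medium, final 1:200. Uninfected drug-treated cells served as toxicity control. Incubation 6 days at 37 °C, 5% CO2. Viability read by XTT formazan absorbance, with microscopic confirmation of protection.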

[3] = target: T1, Human immunodeficiency virus type 1 integrase; assay: Inhibition of HIV-1 integrase enzyme at 3`- processing stage of DNA integration
[4] = test system: CCRF-CEM; assay: Effective concentration was evaluated on HIV-1 infected CEM cells.; format: functional, cell-based; details: Homo sapiens; outline: as §1
[5] = test system: CCRF-CEM; assay: Effective concentration was evaluated on HIV-1 infected CEM cells. (NR-not reached due to cytotoxicity.); format: functional, cell-based; outline: as §1
[6] = test system: CCRF-CEM; assay: Effective concentration was evaluated on HIV-1 infected CEM cells; format: functional, cell-based; details: Homo sapiens; outline: as §1
[7] = target: T1, Human immunodeficiency virus type 1 integrase; assay: Inhibitory concentration was evaluated as 50% inhibition of HIV-1 integrase enzyme at strand transfer stage of DNA integration in experiment I
Outline: (§2)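 Purified recombinant HIV-1 integrase (200 nM final) preincubated with inhibitor for 30 min at 30 °C in MOPS/HEPES pH 7.2–7.5 buffer containing 7.5 mM MnCl2 and 10% DMSO. 20 nM 5'-32P-labeled 21-mer duplex oligonucleotide (AE117/AE118) added, then 1 h more. Strand transfer products resolved on denaturing 20% polyacrylamide/urea gels and quantified by phosphorimaging. % inhibition plotted against drug concentration to read IC50.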

[8] = target: T1, Human immunodeficiency virus type 1 integrase; assay: Inhibitory concentration was evaluated as 50% inhibition of HIV-1 integrase enzyme at strand transfer stage of DNA integration in experiment II; outline: as §2
[9] = target: T1, Human immunodeficiency virus type 1 integrase; assay: Inhibitory concentration was evaluated as 50% inhibition of HIV-1 integrase enzyme at 3`- processing stage of DNA integration in experiment I
[10] = target: T1, Human immunodeficiency virus type 1 integrase; assay: Inhibitory concentration was evaluated as 50% inhibition of HIV-1 integrase enzyme at 3`- processing stage of DNA integration in experiment II
[11] = test system: CCRF-CEM; assay: Effective concentration was evaluated on HIV-1 infected CEM cells.(NR-not reached due to cytotoxicity.); format: functional, cell-based, Homo sapiens; outline: as §1

T1 sequence (Q7ZJM1 whole entry): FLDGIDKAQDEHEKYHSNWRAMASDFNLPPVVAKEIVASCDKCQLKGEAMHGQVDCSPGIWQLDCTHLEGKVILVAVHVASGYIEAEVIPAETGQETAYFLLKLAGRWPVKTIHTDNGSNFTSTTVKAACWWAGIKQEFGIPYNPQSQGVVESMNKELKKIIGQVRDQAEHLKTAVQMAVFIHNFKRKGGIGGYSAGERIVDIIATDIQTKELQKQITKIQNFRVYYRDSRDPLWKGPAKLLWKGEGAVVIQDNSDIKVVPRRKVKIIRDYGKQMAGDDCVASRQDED

SMILES | IC50 [1] | IC50 [2] | IC50 [3] | EC50 [5] | further results
CC1=NN(C(=O)c2ccc(Cl)cc2)C(=O)/C1=C/c1ccc(Cl)cc1 | > 280 µM | > 10 µM | > 280 µM | – | EC50 [4]: > 10 µM
COc1cc(C2C(Cl)C(=O)N2NC(=O)c2ccccc2O)ccc1O (stereo not drawn) | 262 µM | > 27.5 µM | > 275 µM | Not reached | –
O=C(O)c1ccccc1C(=O)NNC(=O)c1ccccc1C(=O)O | > 100 µM | – | > 100 µM | – | –
COc1cc(/C=C2/C(=O)N(C(=O)c3ccccc3O)N=C2C)cc(OC)c1OC | 2 µM | 0.24 µM | 2 µM | Not reached | –
Nc1ccccc1C(=O)NNC(=O)c1ccccc1N | > 100 µM | > 200 µM | > 100 µM | – | EC50 [6]: > 200 µM
COc1ccc(C2C(Cl)C(=O)N2NC(=O)c2ccccc2O)cc1 (stereo not drawn) | 167 µM | > 144 µM | 288 µM | – | –
O=C(NNC(=O)c1cccc2ccccc12)c1ccccc1Br | > 100 µM | – | > 100 µM | – | –
O=C(NNC(=O)c1ccc(Cl)c(Cl)c1)c1ccccc1 | > 100 µM | – | > 100 µM | – | –
CC1=NN(C(=O)c2ccccc2O)C(=O)/C1=C/c1ccc([N+](=O)[O-])cc1 | 0.6 µM | 0.091 µM | 0.8 µM | Not reached | –
CC1=NN(C(=O)c2ccccc2O)C(=O)/C1=C/c1ccco1 | 2 µM | 0.6 µM | 2.7 µM | Not reached | –
CC1=NN(C(=O)c2ccccc2O)C(=O)/C1=C/c1ccc(O)cc1 | 0.9 µM | 0.059 µM | 0.6 µM | Not reached | –
CC1=NN(C(=O)c2ccccc2O)C(=O)/C1=C/c1ccccc1O | 2.8 µM | 0.062 µM | – | Not reached | –
O=C(NN1C(=O)C(Cl)C1c1c(O)ccc2ccccc12)c1ccccc1O (stereo not drawn) | 222 µM | – | 127 µM | – | –
COc1cc(C(=O)NNC(=O)c2ccc(Cl)cc2)cc(OC)c1OC | > 100 µM | – | > 100 µM | – | –
O=C(NNC(=O)c1ccccc1Br)c1ccccc1Br | > 100 µM | – | > 100 µM | – | –
O=C(NNC(=O)c1ccc(Cl)c(Cl)c1)c1ccc(Cl)c(Cl)c1 | > 100 µM | – | > 100 µM | – | –
CC1=NN(C(=O)c2ccccc2O)C(=O)/C1=C/c1cccc([N+](=O)[O-])c1 | 2.6 µM | 0.098 µM | 1.4 µM | Not reached | –
O=C(NNC(=O)c1cccc2ccccc12)c1ccc(Cl)c(Cl)c1 | > 100 µM | – | > 100 µM | – | –
O=C(NNC(=O)c1ccc2ccccc2c1)c1ccc(Cl)c(Cl)c1 | > 100 µM | – | > 100 µM | – | –
O=C(NNC(=O)c1ccc(Br)cc1)c1ccc(Br)cc1 | > 100 µM | – | > 100 µM | – | –
COc1ccc(/C=C2/C(=O)N(C(=O)c3ccccc3O)N=C2C)cc1 | 0.6 µM | 0.053 µM | 0.9 µM | Not reached | –
COc1cc(/C=C2/C(=O)N(C(=O)c3ccccc3O)N=C2C)ccc1O | 0.6 µM | – | 0.8 µM | Not reached | –
O=C(NN1C(=O)C(Cl)C1c1cccc(O)c1)c1ccccc1O (stereo not drawn) | – | > 15 µM | – | Not reached | IC50 [7]: 236 µM; IC50 [8]: 99 µM; IC50 [9]: 180 µM; IC50 [10]: 225 µM

SMILES | IC50 [1] | IC50 [2] | IC50 [3] | EC50 [5] | further results
CC1=NN(C(=O)c2ccc(Cl)cc2)C(=O)/C1=C/c1ccc(O)cc1 | > 293 µM | > 15 µM | > 293 µM | – | EC50 [4]: > 15 µM
CC1=NN(C(=O)c2ccc(Cl)cc2)C(=O)/C1=C/c1cccc(O)c1 | > 293 µM | > 8 µM | > 293 µM | – | EC50 [4]: > 8 µM
CCOc1ccccc1C(=O)NNC(=O)c1ccccc1OCC | > 100 µM | – | > 100 µM | – | –
COc1cc(C2C(Cl)C(=O)N2NC(=O)c2ccccc2O)cc(OC)c1OC (stereo not drawn) | 73.7 µM | 4.4 µM | – | Not reached | IC50 [9]: 68.8 µM; IC50 [10]: 75.7 µM
O=C(NN1C(=O)C(Cl)C1c1ccc(O)cc1)c1ccccc1O (stereo not drawn) | 285 µM | 10.3 µM | > 300 µM | Not reached | –
CC1=NN(C(=O)c2ccc(Cl)cc2)C(=O)/C1=C/c1ccccc1O | > 293 µM | > 21 µM | > 293 µM | – | EC50 [4]: > 21 µM
COc1ccc(C2C(Cl)C(=O)N2NC(=O)c2ccccc2O)cc1OC (stereo not drawn) | 106 µM | > 50 µM | – | Not reached | IC50 [9]: 125 µM; IC50 [10]: 109 µM
O=C(NNC(=O)c1ccccc1F)c1ccc2ccccc2c1 | > 100 µM | – | > 100 µM | – | –
COc1cc(C(=O)NNC(=O)c2ccc(Cl)c(Cl)c2)cc(OC)c1OC | > 100 µM | – | > 100 µM | – | –
CC1=NN(C(=O)c2ccc(Cl)cc2)C(=O)/C1=C/c1cccc([N+](=O)[O-])c1 | > 270 µM | > 20 µM | > 270 µM | – | EC50 [6]: > 20 µM
O=C(NN1C(=O)C(Cl)C1c1ccc([N+](=O)[O-])cc1)c1ccccc1O (stereo not drawn) | – | > 10 µM | – | Not reached | IC50 [7]: 155 µM; IC50 [8]: 83 µM; IC50 [9]: 192 µM; IC50 [10]: 168 µM
O=C(NNC(=O)c1ccccc1F)c1ccccc1F | > 100 µM | – | > 100 µM | – | –
O=C(NN1C(=O)C(Cl)C1c1ccccc1O)c1ccccc1O (stereo not drawn) | 264 µM | 8.2 µM | 300 µM | Not reached | –
O=C(NNC(=O)c1cccc2ccccc12)c1ccccc1F | > 100 µM | – | > 100 µM | – | –
CC1=NN(C(=O)c2ccccc2O)C(=O)/C1=C/c1cccc(O)c1 | 7.4 µM | – | 0.9 µM | Not reached | –
COc1ccc(/C=C2/C(=O)N(C(=O)c3ccccc3O)N=C2C)cc1OC | – | 0.15 µM | – | Not reached | –
O=C(NN1C(=O)C(Cl)C1c1cccc(Cl)c1)c1ccccc1O (stereo not drawn) | 125 µM | > 74 µM | – | Not reached | IC50 [9]: 155 µM; IC50 [10]: 202 µM
O=C(NNC(=O)c1ccc(Cl)cc1Cl)c1ccc2ccccc2c1 | > 100 µM | – | > 100 µM | – | –
O=C(NNC(=O)c1ccccc1O)c1ccccc1O | – | 0.1 µM | – | – | EC50 [11]: Not reached
COc1ccc(/C=C2/C(=O)N(C(=O)c3ccc(Cl)cc3)N=C2C)cc1OC | > 260 µM | > 35 µM | > 260 µM | – | EC50 [4]: > 35 µM
O=C(NN1C(=O)C(Cl)C1c1ccccc1Cl)c1ccccc1O (stereo not drawn) | 94 µM | > 14.8 µM | – | Not reached | IC50 [9]: 241 µM; IC50 [10]: 248 µM
COc1cc(/C=C2/C(=O)N(C(=O)c3ccc(Cl)cc3)N=C2C)cc(OC)c1OC | > 240 µM | > 17 µM | > 240 µM | – | EC50 [4]: > 17 µM

From ChEMBL document CHEMBL1131060, “Salicylhydrazine-containing inhibitors of HIV-1 integrase: implication for a selective chelation in the integrase active site” (J Med Chem, 1998)
